Experimental data published in ChEMBL document CHEMBL1129961, “Design, synthesis, and antiviral evaluation of 2-chloro-5,6-dihalo-1-beta-D-ribofuranosylbenzimidazoles as potential agents for human cytomegalovirus infections” (J Med Chem, 1997).

Assays:
[1] = test system: Human betaherpesvirus 5; assay: Concentration required for 50% inhibition of HCMV replication was measured using a Plaque reduction assay; assay type: functional, organism-based
In short: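 HFF cells in 24-well dishes infected with about 100 pfu of HCMV (Towne) per cm² cell sheet. After adsorption, compound in growth medium added to duplicate wells at four to eight concentrations. Incubated 7 days at 37 °C, then crystal violet fixing/staining and microscopic plaque counts. IC50 by linear regression of % plaque reduction against log concentration.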

[2] = test system: HFF; assay: Visual cytotoxicity was scored on HFF cells at time of HCMV plaque enumeration; assay type: functional, cell-based; details: Homo sapiens
In short: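 Stationary HFF cells from the HCMV plaque assay, not affected by virus, inspected microscopically for cytotoxicity when plaques were counted after 7 days at 37 °C with compound at four to eight concentrations.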

[3] = test system: Human alphaherpesvirus 1; assay: Antiviral activity was measured by plaque assay against HSV-1 virus by ELISA method; assay type: functional, organism-based
In short: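 HSV-1 (KOS strain) ELISA in BSC-1 cells, 10 000 per well in MEM(E) + 10% calf serum, seeded overnight at 37 °C. Drug in quadruplicate wells plus virus at 100 pfu/well, 3 days at 37 °C. Read-out: HRP-conjugated rabbit anti-HSV-1 antibody with TMB substrate, stopped with H2SO4, absorbance at 450 and 570 nm. IC50 from linear regression of % inhibition against log concentration.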

[4] = test system: Human betaherpesvirus 5; assay: Concentration required for 90% inhibition of HCMV replication was measured using a yield reduction assay; assay type: functional
In short: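 HFF monolayers in 96-well dishes infected with HCMV (Towne) at moi 0.5 to 1 pfu per cell. Compound serially diluted 1:3, 100 to 0.14 μM, in duplicate. 7 days at 37 °C, then one freeze-thaw cycle. Progeny titred by 1:3 serial dilution onto fresh HFF monolayers with plaque counts. IC90 by regression of % inhibition against log concentration.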

[5] = test system: KB; assay: Inhibition of KB cell growth was determined; assay type: functional, cell-based; details: Homo sapiens
In short: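 KB cells seeded at 3000–5000 per well, overnight at 37 °C. Compound added in quadruplicate at six to eight concentrations, 48 h at 37 °C in CO2 (two population doublings). Ethanol fixation, 0.1% crystal violet staining, acidified-ethanol elution, absorbance at 570 nm. IC50 by linear regression against log concentration.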

| SMILES | IC50 [1] [µM] | IC50 [2] [µM] | IC50 [3] [µM] | IC90 [4] [µM] | IC50 [5] [µM] |
| --- | --- | --- | --- | --- | --- |
| Nc1cc2[nH]c(Cl)nc2cc1I | > 100 | > 100 | > 100 | – | – |
| O=[N+]([O-])c1cc2[nH]c(Cl)nc2cc1I | 2.8 | 10 | 25 | 7 | – |
| Nc1cc2[nH]c(Cl)nc2cc1[N+](=O)[O-] | > 100 | > 100 | 90 | – | – |
| Fc1cc2nc(Cl)[nH]c2cc1F | > 100 | > 100 | – | – | > 100 |
| Clc1nc2cc(I)c(I)cc2[nH]1 | 20 | 32 | – | – | – |
| Clc1nc2cc(Br)c(Br)cc2[nH]1 | 8.5 | 32 | 65 | – | 35 |
| OC[C@H]1O[C@@H](n2c(Cl)nc3cc(Cl)c(Cl)cc32)[C@H](O)[C@@H]1O | – | – | – | 1.4 | – |
| OC[C@H]1OC(n2c(Cl)nc3cc(I)c(I)cc32)[C@H](O)[C@@H]1O (some centres not stated) | 2.5 | 13 | 57 | 2.2 | 27 |
| Cc1cc2nc(Cl)n(C3O[C@H](CO)[C@@H](O)[C@H]3O)c2cc1C (some centres not stated) | > 100 | > 100 | > 100 | – | > 100 |
| OC[C@H]1OC(n2c(Cl)nc3cc(F)c(F)cc32)[C@H](O)[C@@H]1O (some centres not stated) | > 100 | > 100 | > 100 | 75 | > 100 |
| OC[C@H]1OC(n2c(Cl)nc3cc(Br)c(Br)cc32)[C@H](O)[C@@H]1O (some centres not stated) | 3.8 | 44 | > 100 | 1.3 | 88 |
| OC[C@H]1OC(n2c(Cl)nc3ccccc32)[C@H](O)[C@@H]1O (some centres not stated) | > 100 | > 100 | – | > 100 | > 100 |
| O=C(O)P(=O)(O)O [FOSCARNET] | – | > 100 | – | – | – |
| Nc1nc2c(ncn2COC(CO)CO)c(=O)[nH]1 [GANCICLOVIR] | – | > 100 | – | 1.6 | > 100 |
